Where a name gives a salt, the structure may show the parent alone. Read-outs that look alike come from different tables or passages of the source.
Tests used:
[1] = test system: WT and CLPP−/− MDA-MB-231 cells; experiment: Apoptotic onset check; assay type: cell-based, human
Outline: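 WT and CLPP−/− MDA-MB-231 cells in DMEM/F-12 with 10% FBS and 2 mM L-glutamine were exposed to 1 μM test compound or DMSO for 24 hours. Morphology was checked by light microscopy and nuclei by DAPI fluorescence. Positive control was 2 μM doxorubicin or DMSO for 72 hours. Lysates were made by sonication in Dulbecco's PBS and protein-equalized, then run on SDS-PAGE, immunoblotted on PVDF and imaged on film.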

MDA-MB-231 CLPP−/− cells = experiment: Growth inhibition profiling; assay type: cell-based, human; conditions: read-out: IC50 (nM), MDA-MB-231 CLPP−/−
[2] = test system: HEK293 T-REx CLPP−/− cells; experiment: Growth inhibition profiling; assay type: cell-based, human; conditions: read-out: IC50 (nM), HEK293 T-REx CLPP−/−
[3] = test system: TFAM and Grp75 levels in MDA-MB-231 CLPP−/− cells; experiment: Western blot of TFAM and Grp75, MDA-MB-231 CLPP−/−; assay type: cell-based, human; conditions: 1 μM, 24 hours
Outline: (§1)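 MDA-MB-231 cells (WT or CLPP−/−) were grown in DMEM/F-12 with 10% FBS and 2 mM L-glutamine. They were treated for 24 hours with 1 μM test compound or 6 μM of a reference compound. Pellets were sonicated in Dulbecco's PBS and protein was equalized. TFAM and Grp75 were detected by SDS-PAGE, transfer to PVDF and western blotting, imaged by film.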

[4] = test system: TFAM and Grp75 levels in MDA-MB-231 WT cells; experiment: Western blot of TFAM and Grp75, MDA-MB-231 WT; assay type: cell-based, human; conditions: 1 μM, 24 hours
Outline: as §1

HEK293 T-REx WT cells = experiment: Growth inhibition profiling; assay type: cell-based, human; conditions: read-out: IC50 (nM), HEK293 T-REx WT
human ClpP = human ClpP (Homo sapiens, UniProt Q16740); experiment: Casein-FITC degradation assay; assay type: biochemical; conditions: for Casein-FITC degradation h (at 2.5 μM ClpP): Hill coefficient, 2.5 μM ClpP protomer
Sequence of human ClpP (Q16740 57-277): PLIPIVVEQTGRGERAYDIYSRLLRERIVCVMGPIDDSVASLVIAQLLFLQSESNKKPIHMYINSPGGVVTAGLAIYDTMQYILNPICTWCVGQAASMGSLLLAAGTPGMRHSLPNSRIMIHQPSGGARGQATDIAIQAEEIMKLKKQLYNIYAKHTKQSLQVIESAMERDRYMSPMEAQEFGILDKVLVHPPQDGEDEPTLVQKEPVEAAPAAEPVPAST

[5] = test system: HEK293 T-REx CLPX−/− cells; experiment: Growth inhibition profiling; assay type: cell-based, human; conditions: read-out: IC50 (nM), HEK293 T-REx CLPX−/−
MDA-MB-231 WT cells = experiment: Growth inhibition profiling; assay type: cell-based, human; conditions: read-out: IC50 (nM), MDA-MB-231 WT
MDA-MB-231 CLPX−/− cells = experiment: Growth inhibition profiling; assay type: cell-based, human; conditions: read-out: IC50 (nM), MDA-MB-231 CLPX−/−
COLO205 = experiment: One-dose NCI-60 screen, COLO205; assay type: cell-based, human; conditions: 10 μM, 48-hour exposure
Outline: (§2)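 Run by NCI DCTD. Cells were seeded at 5,000–40,000/well in RPMI 1640 with 5% FBS and 2 mM L-glutamine and grown 24 h at 37 °C, 5% CO2. Test compound was added at 10 μM final for 48 h, with a time-zero plate kept. Cells were fixed with cold TCA (10% final for adherent, 16% for non-adherent) and stained with 0.4% SRB. Growth was calculated from A515 at 0 and 48 h.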

MDA-MB-468 = experiment: One-dose NCI-60 screen, MDA-MB-468; assay type: cell-based, human; conditions: 10 μM, 48-hour exposure
Outline: as §2

MDA-MB-231 = experiment: One-dose NCI-60 screen, MDA-MB-231; assay type: cell-based, human; conditions: 10 μM, 48-hour exposure
[6] = target: ClpP (substrate TFAM lacking the MTS) (Homo sapiens, UniProt Q16740); experiment: In vitro degradation assay using TFAM; assay type: biochemical; conditions: 20 μM compound, 13.5 μM TFAM, 15.5 μM ClpP, 37 °C, 0-5 h
Sequence of ClpP (substrate TFAM lacking the MTS) (Q16740 57-277): as above

[7] = Homo sapiens, HEK293-T-REx, 72 h

Row | SMILES | Casein-FITC degradation h (at 2.5 μM ClpP) (human ClpP) | IC50 (MDA-MB-231 CLPP−/− cells; Homo sapiens, MDA-MB-231, 72 h) | Kd (human ClpP) | IC50 (MDA-MB-231 WT cells; Homo sapiens, MDA-MB-231, 72 h) | IC50 (MDA-MB-231 CLPX−/− cells; Homo sapiens, MDA-MB-231, 72 h) | IC50 (MDA-MB-231 CLPP−/− cells; 72 hr, SRB assay) | IC50 ([2]; 72 hr, SRB assay) | IC50 (HEK293 T-REx WT cells; 72 hr, SRB assay) | IC50 ([5]; 72 hr, SRB assay) | IC50 (MDA-MB-231 WT cells; 72 hr, SRB assay) | IC50 (MDA-MB-231 CLPX−/− cells; 72 hr, SRB assay) | IC50 [2, 7] | IC50 (HEK293 T-REx WT cells; [7]) | IC50 [5, 7] | lethality (MDA-MB-468) | growth suppression (MDA-MB-231) | further results
1 | COc1cccc2c1C(=O)c1c(O)c3c(c(O)c1C2=O)C[C@@](O)(C(=O)CO)C[C@@H]3O[C@H]1C[C@H](N)[C@H](O)[C@H](C)O1 [doxorubicin, doxorubicin hydrochloride, reference compound] |  |  |  |  |  |  |  |  |  |  |  |  |  |  |  |  | caspase 9 cleavage ([1]; 2 μM, 72 hrs, positive control): clearly showed caspase 9 cleavage
2 | N#Cc1cccc(CN2CCc3ncn(Cc4ccc(Br)cc4)c(=O)c3C2)c1 [TR-133, 3-([3-[(4-bromophenyl)methyl]-4-oxo-3H,4H,5H,6H,7H,8H-pyrido[4,3-d]pyrimidin-6-yl]methyl)benzonitrile] | 6.2 ± 1.3 | > 1000 nM | 0.0291 ± 0.0078 µM | 27.8 ± 0.4 nM | 29.5 ± 0.7 nM |  |  |  |  |  |  | > 1000 nM | 20.7 ± 0.7 nM | 26 ± 2 nM |  |  | 
3 | Cn1c2c(c(=O)n(Cc3ccc(Cl)cc3)c1=O)CN(Cc1cccc(C#N)c1)CC2 [TR-57, 3-((3-(4-chlorobenzyl)-1-methyl-2,4-dioxo-1,2,3,4,7,8-hexahydropyrido[4,3-d]pyrimidin-6(5H)-yl)methyl)benzonitrile] | 9.4 ± 7.8 | > 1000 nM | 0.0155 ± 0.012 µM | 19.3 ± 0.2 nM | 19.9 ± 0.3 nM |  |  |  |  |  |  | > 1000 nM | 8.9 ± 0.2 nM | 11.8 ± 0.4 nM | 15% | 68% | lethality (COLO205): 41%
4 | N#Cc1cccc(CN2CCc3ncn(Cc4ccc(Cl)cc4)c(=O)c3C2)c1 [TR-107] | 5.5 ± 0.7 |  |  |  |  | > 1000 nM | > 1000 nM | 22.8 ± 0.7 nM | 27 ± 2 nM | 29.4 ± 0.2 nM | 27.4 ± 0.8 nM |  |  |  | 22% | 73% | 

Continued, in another order:

Row | Casein-FITC degradation h (at 2.5 μM ClpP) (human ClpP) | IC50 (MDA-MB-231 CLPP−/− cells; Homo sapiens, MDA-MB-231, 72 h) | Kd (human ClpP) | IC50 (MDA-MB-231 WT cells; Homo sapiens, MDA-MB-231, 72 h) | IC50 (MDA-MB-231 CLPX−/− cells; Homo sapiens, MDA-MB-231, 72 h) | SMILES | IC50 (MDA-MB-231 CLPP−/− cells; 72 hr, SRB assay) | IC50 ([2]; 72 hr, SRB assay) | IC50 (HEK293 T-REx WT cells; 72 hr, SRB assay) | IC50 ([5]; 72 hr, SRB assay) | IC50 (MDA-MB-231 WT cells; 72 hr, SRB assay) | IC50 (MDA-MB-231 CLPX−/− cells; 72 hr, SRB assay) | IC50 [2, 7] | IC50 (HEK293 T-REx WT cells; [7]) | IC50 [5, 7] | lethality (MDA-MB-468) | growth suppression (MDA-MB-231) | further results
5 | 8.1 ± 1.2 |  |  |  |  | C#Cc1cccc(CN2CCC3=C(C2)C(=O)N(Cc2ccc(Cl)cc2)C2=NCCN23)c1 [TR-27] | > 1000 nM | > 1000 nM | 46.1 ± 1.3 nM | 57.7 ± 3.4 nM | 90.7 ± 1.7 nM | 98.9 ± 1.7 nM |  |  |  |  |  | levels of TFAM and Grp75 [3]: unchanged; levels of TFAM and Grp75 [4]: reduced; ClpX level ([1]; 1 μM, 24 hours): reduced; signs of apoptosis (morphology, nuclear integrity, Mcl1, caspases 9, 3, 8) ([1]; 1 μM, 24 hours): absence of significant apoptosis
6 | 10.9 ± 2.5 | > 1000 nM | 0.0233 ± 0.0091 µM | 9.4 ± 0.2 nM | 9.4 ± 0.2 nM | N#Cc1cccc(CN2CCC3=C(C2)C(=O)N(Cc2ccc(Cl)cc2)C2=NCCN23)c1 [TR-65, 3-((4-(4-Chlorobenzyl)-5-oxo-1,2,4,5,8,9-hexahydroimidazo[1,2-a]pyrido[3,4-e]pyrimidin-7(6H)-yl)methyl)benzonitrile] |  |  |  |  |  |  | > 1000 nM | 9.8 ± 0.3 nM | 11 ± 0.2 nM |  |  | degradation of TFAM by compound-activated ClpP [6]: degradation of TFAM by TR-activated ClpP in a time-dependent manner
